Measurements reported in ChEMBL document CHEMBL6071141, “In vitro and in vivo evaluation of Bombesin-MMAE conjugates for targeted tumour therapy” (Eur J Med Chem, 2024).
The source made the active and inactive calls. The calls are words filed in the database; no cut-off is given here. Numbered stars: 1 amine (or outer) side, 2 acyl side, 3 side chain; on linkers, the order of the positions; unused ones are H or OH. Bridge positions count the residues as written; N and C are the ends. Square brackets hold non-standard residues; d marks the D form. Peptide text beside a SMILES is read from it. I, II: the chains in the order shown. * marks the point of attachment. Hexanoyl(6-succinimido-3yl) = O=C1CC([*:1])C(=O)N1CCCCCC(=O)[*:2]; Dolaproine = CO[C@@H]([C@@H]1CCCN1)[C@@H](C)C(=O)O; X2 = O=C([C@H](CC1=CSC2C=CC=CC12)N[*:1])[*:2]; Dil = CC[C@H](C)[C@H](NC)[C@@H](CC(=O)O)OC; PABC = O=C(OCc1ccc(N[*:1])cc1)[*:2]; X3 = C[C@@H](N*)[C@@H](O)c1ccccc1; Cit = NC(=O)NCCC[C@H](N)C(=O)O; PEG4 = NCCOCCOCCOCCOCCC(=O)O; NMeV = CN[C@H](C(=O)O)C(C)C; Nle = CCCC[C@H](N)C(=O)O

Key:
[1] = Cytotoxicity against human PC-3 cells assessed as inhibition of cell growth incubated for 72 hrs by CellTiter 96 aqueous assay; assay type: toxicity, cell-based
In short: (§1)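 PC-3 or MDA-MB-231 cells were treated the day after seeding with serial dilutions, from 2000 nM for conjugates and 100 nM for MMAE, for 72 h. Then the assay was stopped, or run 72 h more after a medium change (single) or re-treatment (double). Controls got 0.05 % DMSO. Read-out was MTS absorbance at 490 nm after 90 min. IC50 by non-linear regression; ≥2 experiments, triplicates.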

[2] = Cytotoxicity against human cells MDA-MB-231 assessed as inhibition of cell growth incubated for 72 hrs by CellTiter 96 aqueous assay; assay type: toxicity, cell-based; details: MDA-MB-231 cells; in short: as §1
[3] = Cytotoxicity against human PC-3 cells assessed as inhibition of cell growth incubated with compound for 72 hrs followed by further incubated for 72 hrs (single treatment) by CellTiter 96 aqueous assay; assay type: toxicity, cell-based; in short: as §1
[4] = Cytotoxicity against human PC-3 cells assessed as inhibition of cell growth incubated for 72 hrs and followed by treated with compound continued incubation for further 72 hrs (double treatment) after retreatment of compound by CellTiter 96 aqueous assay; assay type: toxicity, cell-based; in short: as §1
[5] = Cytotoxicity against human MDA-MB-231 cells assessed as inhibition of cell growth incubated with compound for 72 hrs followed by further incubated for 72 hrs (single treatment) by CellTiter 96 aqueous assay; assay type: toxicity, cell-based; in short: as §1
[6] = Cytotoxicity against human MDA-MB-231 cells assessed as inhibition of cell growth incubated for 72 hrs and followed by treated with compound continued incubation for further 72 hrs (double treatment) after retreatment of compound by CellTiter 96 aqueous assay; assay type: toxicity, cell-based; in short: as §1
[7] = biological target: T1, Gastrin-releasing peptide receptor (Homo sapiens, UniProt P30550); experiment: Displacement of 125 I- [Tyr4] from bombesin receptor 2 in human PC-3 cells assessed as inhibition by radioligand displacement assay; assay type: cell-based
T1 sequence (P30550 whole entry): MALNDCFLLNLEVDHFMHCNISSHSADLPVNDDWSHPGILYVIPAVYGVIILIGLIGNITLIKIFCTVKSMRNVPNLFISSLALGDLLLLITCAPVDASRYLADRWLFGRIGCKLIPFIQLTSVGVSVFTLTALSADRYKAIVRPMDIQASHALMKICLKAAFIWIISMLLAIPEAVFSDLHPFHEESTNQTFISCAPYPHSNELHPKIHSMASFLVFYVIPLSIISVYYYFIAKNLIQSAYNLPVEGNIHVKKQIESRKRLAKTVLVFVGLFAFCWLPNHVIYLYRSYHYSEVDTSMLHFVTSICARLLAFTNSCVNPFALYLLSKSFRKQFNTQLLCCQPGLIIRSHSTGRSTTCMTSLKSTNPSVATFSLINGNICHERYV
In short: (§2)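 Competition binding on membrane preparations from PC-3 or MDA-MB-231 cells against ¹²⁵I-[Tyr⁴]-bombesin, with conjugates at 10 μM–10 pM. IC50 was taken as the concentration giving 50 % inhibition of tracer binding.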

[8] = biological target: T1, Gastrin-releasing peptide receptor; experiment: Displacement of 125 I- [Tyr4] from bombesin receptor 2 in human MDA-MB-231 cells assessed as inhibition by radioligand displacement assay; assay type: cell-based; in short: as §2
[9] = Metabolic stability in human plasma assessed as half life at 5 uM measured upto 24 hrs by LC-HRMS analysis; assay type: ADME, cell-free
In short: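 Conjugates at 5 μM were incubated in human or mouse plasma at 37 °C, in duplicate. Samples were taken at t0, 0.25, 0.5, 1, 2, 4 and 24 h and quenched with 1 % formic acid in MeCN (2× volume). After centrifugation (14000 rpm, 4 °C), supernatants were diluted 1:1 with water and analysed by LC-HRMS.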

[10] = Toxicity in mouse xenografted with human PC-3 cells assessed as body weight loss at 1 mg/kg, ip administered relative to control; assay type: organism-based; details: in vivo, 2 mg/kg, in the assay text read “2 mg/kg” for “1 mg/kg”
In short: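 Toxicity in mice bearing subcutaneous PC-3 tumours after a single i.p. dose 9 days post-inoculation. Free drug at 1 mg/kg, conjugates at 2 mg/kg MMAE-content, in 5 % DMSO in water; solvent controls; eight per group. Body weight followed periodically. Endpoint at 20 % weight loss; behaviour (activity, coat, stool, paleness) also scored.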

PC-3 [11] = experiment: Antitumor activity against human PC-3 cells xenografted in mouse assessed as reduction in tumour volume relative to control; assay type: functional; design: scale not given: the % may be the effect or the level left
In short: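 Acute study in mice bearing subcutaneous PC-3 tumours. Single i.p. dose (0.1 mL) 9 days after inoculation, at a mean tumour volume of 62 mm³. Eight per group, randomized. Conjugates at 2 mg/kg MMAE-content, free MMAE at 1 mg/kg, in 5 % DMSO in water; solvent controls. Calliper volume V = ab²×π/6. Sacrifice at 20 % weight loss or 2000 mm³.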

PC-3 [12] = experiment: Antitumor activity against human PC-3 cells xenografted in mouse assessed as inhibition in tumour growth at 0.5 mg/kg, ip administered upto 23 days; assay type: functional, organism-based; details: time <= 23.0 day
In short: (§3)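 Chronic study in mice bearing subcutaneous PC-3 tumours. Dosing began 8 days after cell inoculation, at a mean tumour volume of 93 mm³. Seven per group, randomized. Four i.p. doses (0.1 mL) on days 8, 11, 16 and 23 of 0.5 mg/kg MMAE-content, in 5 % DMSO in water for injection; controls got solvent. Tumour volume by calliper, V = ab²×π/6.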

PC-3 [13] = experiment: Antitumor activity against human PC-3 cells xenografted in mouse assessed as reduction in tumour weight at 0.5 mg/kg, ip administered upto 23 days relative to control; assay type: functional; design: scale not given: the % may be the effect or the level left; details: time <= 23 day
PC-3 [14] = experiment: Antitumor activity against human PC-3 cells xenografted in mouse assessed as reduction in tumour size at 0.5 mg/kg, ip administered upto 23 days relative to control; assay type: functional; design: scale not given: the % may be the effect or the level left; details: time <= 23 day; in short: as §3
[15] = Biodistribution in mouse xenografted with human PC-3 cells assessed as tumour environment incubated for 24 hrs by LC-HRMS; assay type: ADME, organism-based, Neoplasm; details: in vivo
In short: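 Mice bearing PC-3 xenografts received a single 2 mg/kg i.p. dose. Blood, tumour, liver, kidneys, heart, lungs and pancreas were collected at 1, 6 and 24 h and pooled per group. Tissues were homogenised in water (1:2 w/v) and centrifuged. Released MMAE was measured by LC-HRMS and expressed as %ID/g (n = 3).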

PC-3 [16] = experiment: Antitumor activity against human PC-3 cells xenografted with mouse assessed as median survival days at 2 mg/kg, ip (reference value: 33 days)

IC50 [7] [nM]	IC50 [8] [nM]	SMILES	IC50 at 72 h [1] [nM]	IC50 at 72 h [2] [nM]	IC50 at 144 h [3] [nM]	IC50 at 144 h [4] [nM]	IC50 at 144 h [5] [nM]	IC50 at 144 h [6] [nM]	half-life at 5 µM [9] [h]	Activity [10] [%]	Activity (PC-3 [11]) [%]	Activity (PC-3 [12])	Activity (PC-3 [13]) [%]	Activity (PC-3 [14]) [%]	Drug uptake [15]	Survival (PC-3 [16]) [days]
80.7	82.4	CCCC[C@H](NC(=O)[C@H](CC(C)C)NC(=O)[C@H](Cc1c[nH]cn1)NC(=O)CNC(=O)[C@@H](NC(=O)[C@H](C)NC(=O)[C@H](CC1=CSC2C=CC=CC12)NC(=O)[C@H](CCC(N)=O)NC(=O)[C@H](CC(N)=O)NC(=O)CCOCCOCCOCCOCCNC(=O)[C@H](CSC1CC(=O)N(CCCCCC(=O)N[C@@H](CCC(=O)O)C(=O)NCC(=O)N[C@@H](CCCNC(N)=O)C(=O)Nc2ccc(COC(=O)N(C)[C@H](C(=O)N[C@H](C(=O)N(C)[C@@H]([C@@H](C)CC)[C@@H](CC(=O)N3CCC[C@H]3[C@H](OC)[C@@H](C)C(=O)N[C@H](C)[C@@H](O)c3ccccc3)OC)C(C)C)C(C)C)cc2)C1=O)NC(C)=O)C(C)C)C(N)=O (some centres not stated) (I: Ac-C[PEG4]NQ[X2]AVGHL[Nle]-NH2 / II: EG[Cit][PABC][NMeV]V[Dil][Dolaproine]-X3; linker I:1-II:N via Hexanoyl(6-succinimido-3yl))	782	1260	216	165	268	217	–	–	–	–	–	–	–	–
71.1	76.9	CC[C@H](C)[C@@H]([C@@H](CC(=O)N1CCC[C@H]1[C@H](OC)[C@@H](C)C(=O)N[C@H](C)[C@@H](O)c1ccccc1)OC)N(C)C(=O)[C@@H](NC(=O)[C@H](C(C)C)N(C)C(=O)OCc1ccc(NC(=O)[C@H](CCCNC(N)=O)NC(=O)CNC(=O)[C@H](CCC(=O)O)NC(=O)CCCCCN2C(=O)CC(SC[C@H](NC(C)=O)C(=O)NCCOCCOCCOCCOCCC(=O)N[C@H](Cc3ccccc3)C(=O)N[C@@H](CCC(N)=O)C(=O)N[C@@H](CC3=CSC4C=CC=CC34)C(=O)N[C@@H](C)C(=O)N[C@H](C(=O)NCC(=O)N[C@@H](Cc3c[nH]cn3)C(=O)N[C@@H](CC(C)C)[C@@H](O)CC(=O)N[C@@H](CC(C)C)C(N)=O)C(C)C)C2=O)cc1)C(C)C (some centres not stated)	586	943	142	116	171	130	–	–	–	–	–	–	–	–

SMILES	IC50 [7] [nM]	IC50 [8] [nM]	IC50 at 72 h [1] [nM]	IC50 at 72 h [2] [nM]	IC50 at 144 h [3] [nM]	IC50 at 144 h [4] [nM]	IC50 at 144 h [5] [nM]	IC50 at 144 h [6] [nM]	half-life at 5 µM [9] [h]	Activity [10] [%]	Activity (PC-3 [11]) [%]	Activity (PC-3 [12])	Activity (PC-3 [13]) [%]	Activity (PC-3 [14]) [%]	Drug uptake [15]	Survival (PC-3 [16]) [days]
CC[C@H](C)[C@@H]([C@@H](CC(=O)N1CCC[C@H]1[C@H](OC)[C@@H](C)C(=O)N[C@H](C)[C@@H](O)c1ccccc1)OC)N(C)C(=O)[C@@H](NC(=O)[C@H](C(C)C)N(C)C(=O)OCc1ccc(NC(=O)[C@H](CCCNC(N)=O)NC(=O)[C@@H](NC(=O)[C@H](CCC(=O)O)NC(=O)CCCCCN2C(=O)CC(SC[C@H](NC(C)=O)C(=O)NCCOCCOCCOCCOCCC(=O)N[C@H](Cc3ccccc3)C(=O)N[C@@H](CCC(N)=O)C(=O)N[C@@H](CC3=CNC4C=CC=CC34)C(=O)N[C@@H](C)C(=O)N[C@H](C(=O)NCC(=O)N[C@@H](Cc3c[nH]cn3)C(=O)N[C@@H](CC(C)C)[C@@H](O)CC(=O)N[C@@H](CC(C)C)C(N)=O)C(C)C)C2=O)C(C)C)cc1)C(C)C (some centres not stated)	59.4	69.5	29.6	526	4.8	3.5	42.3	43.3	4.6	< 20	65.2	Active	41.6	59.8	Active	49
